Results on five molecules are retold here after ChEMBL document CHEMBL3877270, “Biological and structural studies of phosphonium 'masked thiolate' compounds” (Eur J Med Chem, 2017).

Data set [1] is described as follows: Cytotoxicity against human PC3 cells measured at 72 hrs post dose by Celltiter-Glo luminescent cell viability assay. The format is functional, cell-based. Particulars: PC-3, 72 h; call rule not given here. The method, boiled down: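 PC3 cells (ATCC; DMEM GlutaMAX high glucose, 10% heat-inactivated FBS, pen/strep, 37 °C, 5% CO2) seeded 10,000/well, adhered overnight, then exposed 0–1000 µM for 24, 48, 72 h. Viability by CellTiter-Glo ATP luminescence after 30 min room-temperature equilibration. Vehicle controls at 0.1–0.001% DMSO. Quadruplicate wells, 3 independent experiments (n = 12). Normalised to control; IC50 from curve fit.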
A general note: ATP-based viability assays read luminescence as a measure of living cells.

A short description of data set [2]: Drug uptake in human PC3 cells measured after 90 mins by MALDI-TOF-MS analysis. The conditions noted are these: pc-3, 1.5 h. The format is ADME, cell-based. The method, boiled down: (§1)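 Trypsinised PC3 cells washed in PBS, resuspended in low-K+ HEPES buffer pH 7.4, 0.5×10^6 cells incubated with compound at 5 µM final, 37 °C, 0–120 min. Cells washed in cold PBS, lysed in cold water, lysate spiked with tetraphenylphosphonium bromide internal standard, α-CHCA matrix, positive-ion MALDI-TOF-MS. Amount from calibration curve built in PC3 lysate; triplicate analyses, three independent experiments.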

Data set [3] is described as follows: Aqueous solubility of the compound. It counts as physicochemical. Particulars: buffer.
Data set [4] is described as follows: Drug uptake in human PC3 cells measured after 10 mins by MALDI-TOF-MS analysis. It counts as ADME, cell-based. The conditions noted are these: pc-3, 10 min. The method, boiled down:
as §1

Data set [5] is described as follows: Drug uptake in human PC3 cells measured after 30 mins by MALDI-TOF-MS analysis. It counts as ADME, cell-based. Particulars: pc-3, 0.5 h. Put shortly: as §1
Data set [6] can be described thus: Drug uptake in rat C6 cells at 10 uM measured after 10 to 90 mins by MALDI-TOF-MS analysis relative to tetraphenylphosphonium cation. The conditions noted are these: c6, 10 µM. The format is ADME, cell-based.

What is called IC50 is the concentration needed to halve the response being measured. Read a high IC50 as lower potency.

Molecules are shown by their SMILES.

`Cc1ccc(-c2nc([P+](c3ccccc3)(c3ccccc3)c3ccccc3)c[se]2)cc1` displayed an IC50 in data set [1] of 0.4 µM.
Molecule `C/C(N)=C/[P+](c1ccccc1)(c1ccccc1)c1ccccc1` had an IC50 in data set [1] of 8 µM.
Turning to `CC(=O)SCCC[P+](c1ccc(F)cc1)(c1ccc(F)cc1)c1ccc(F)cc1.[Br-]`, the half-inhibitory concentration (IC50) in data set [1] was 252 µM. Besides, the Drug uptake result in data set [2] was “Active”. Moreover, the solubility result in data set [3] is “Soluble”.
With `CC(=O)SCCC[P+](c1ccccc1)(c1ccccc1)c1ccccc1.[Br-]`, in data set [1], the half-maximal inhibitory concentration (IC50) amounted to 67 µM. Moreover, the Drug uptake entry in data set [4] and in data set [5] was “Active” throughout. In addition, the solubility result in data set [3] is on record as “Soluble”.
In data set [6], `Fc1ccc([P+](c2ccccc2)(c2ccccc2)c2ccccc2)cc1` [BFPET] yielded a Drug uptake of 80%.
